Assay results reported in ChEMBL document CHEMBL1137665, “Antistaphylococcal activity of CG400549, a new experimental FabI inhibitor, compared with that of other agents” (2007).
In brackets after ≈: the same amount, converted by molar mass.

What was measured:
Format in all cases: functional
Staphylococcus aureus [1] = test: Antimicrobial activity against methicillin-resistant Staphylococcus aureus 547 after 14 passages with CG400549 measured after 10 antibiotic-free subculture by multi-step resistance selection technique
Procedure, shortened: (§1)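 Mutants from multistep daily serial passage in subinhibitory drug were then subcultured daily 10 times on antibiotic-free medium. MIC was redetermined after these subcultures to assess stability. Clone identity was checked by pulsed-field gel electrophoresis.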

Staphylococcus aureus [2] = test: Antimicrobial activity against panton-valentine leukocidin-negative community-acquired methicillin-resistant Staphylococcus aureus 481 after 14 passages with daptomycin measured after 10 antibiotic-free subculture by multi-step resistance selection technique; procedure, shortened: as §1
Staphylococcus aureus [3] = test: Antimicrobial activity against methicillin-resistant Staphylococcus aureus 525 by agar dilution CLSI method
Procedure, shortened: (§2)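 CLSI agar dilution MIC against S. aureus clinical isolates. Calcium was added to the medium for daptomycin testing. Vancomycin plates were read after a full 24-h incubation.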

Staphylococcus aureus [4] = test: Antimicrobial activity against vancomycin-intermediate Staphylococcus aureus 504 after 14 passages with CG400549 measured after 10 times antibiotic-free subculture by multi-step resistance selection technique
Procedure, shortened: (§3)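 Multistep-selected mutants (daily passage at subinhibitory drug levels) then subcultured 10 times daily on antibiotic-free medium; MIC redetermined afterwards and compared with the MIC recorded at the end of selection; clone identity to parent checked by pulsed-field gel electrophoresis.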

Staphylococcus aureus [5] = test: Antimicrobial activity against methicillin-resistant Staphylococcus aureus 525 after single-step resistance selection by agar dilution CLSI method
Procedure, shortened: (§4)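 Single-step selection on drug-containing agar across 10 strains (2 MSSA, 8 MRSA, including VRSA and VISA). Colonies arising on confluent background growth were retested by CLSI agar dilution MIC. Resistance was defined as an MIC more than 4× the parent MIC.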

Staphylococcus aureus [6] = test: Antimicrobial activity against methicillin-susceptible Staphylococcus aureus 540 after 24 passages by multi-step resistance selection technique
Procedure, shortened: (§5)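 Multistep selection by daily serial passage of each strain in subinhibitory drug concentrations for the stated number of passages. Mutant MIC was then determined. Identity of mutants and parents was confirmed by pulsed-field gel electrophoresis.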

Staphylococcus aureus [7] = test: Antimicrobial activity against methicillin-susceptible Staphylococcus aureus 543 after 18 passages with quinupristin-dalfopristin measured after 10 antibiotic-free subculture by multi-step resistance selection technique; procedure, shortened: as §1
Staphylococcus aureus [8] = test: Antimicrobial activity against panton-valentine leukocidin-negative community-acquired methicillin-resistant Staphylococcus aureus 481 after 14 passages with CG400549 measured after 10 antibiotic-free subculture by multi-step resistance selection technique; procedure, shortened: as §1
Staphylococcus aureus [9] = test: Antimicrobial activity against methicillin-susceptible Staphylococcus aureus 543 after 15 passages with Linezolid measured after 10 antibiotic-free subculture by multi-step resistance selection technique; procedure, shortened: as §1
Staphylococcus aureus [10] = test: Antimicrobial activity against panton-valentine leukocidin-positive community-acquired methicillin-resistant Staphylococcus aureus 490 after 17 passages with CG400549 measured after 10 antibiotic-free subculture by multi-step resistance selection technique; procedure, shortened: as §3
Staphylococcus aureus [11] = test: Antimicrobial activity against vancomycin-intermediate Staphylococcus aureus 555 Hershey after 50 passages by multi-step resistance selection technique
Procedure, shortened: (§6)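 Multistep selection: 10 S. aureus strains (8 MRSA incl. two VRSA, two VISA; 2 MSSA) serially passaged daily at subinhibitory concentrations of each antimicrobial; MICs of mutants retested and compared with parent; clone identity versus parent confirmed by pulsed-field gel electrophoresis at study end.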

Staphylococcus aureus [12] = test: Antimicrobial activity against panton-valentine leukocidin-positive community-acquired methicillin-resistant Staphylococcus aureus 490 after 14 passages by multi-step resistance selection technique; procedure, shortened: as §6
Staphylococcus aureus [13] = test: Antimicrobial activity against methicillin-susceptible Staphylococcus aureus 540 after 36 passages with Linezolid measured after 10 antibiotic-free subculture by multi-step resistance selection technique; procedure, shortened: as §1
Staphylococcus aureus [14] = test: Antimicrobial activity against vancomycin-resistant Staphylococcus aureus 509 Michigan after 20 passages by multi-step resistance selection technique; procedure, shortened: as §6
Staphylococcus aureus [15] = test: Antimicrobial activity against vancomycin-intermediate Staphylococcus aureus 504 after 22 passages with Linezolid measured after 10 times antibiotic-free subculture by multi-step resistance selection technique; procedure, shortened: as §3
Staphylococcus aureus [16] = test: Antimicrobial activity against vancomycin-intermediate Staphylococcus aureus 555 Hershey after 20 passages with quinupristin-dalfopristin measured after 10 antibiotic-free subculture by multi-step resistance selection technique; procedure, shortened: as §3
Staphylococcus aureus [17] = test: Antimicrobial activity against methicillin-resistant Staphylococcus aureus 525 after 20 passages by multi-step resistance selection technique; procedure, shortened: as §5
Staphylococcus aureus [18] = test: Antimicrobial activity against methicillin-susceptible Staphylococcus aureus by agar dilution CLSI method; procedure, shortened: as §2
Staphylococcus aureus [19] = test: Antimicrobial activity against panton-valentine leukocidin-positive community-acquired methicillin-resistant Staphylococcus aureus 490 after 23 passages with quinupristin-dalfopristin measured after 10 antibiotic-free subculture by multi-step resistance selection technique; procedure, shortened: as §3
Staphylococcus aureus [20] = test: Antimicrobial activity against methicillin-resistant Staphylococcus aureus 547 after 21 passages by multi-step resistance selection technique; procedure, shortened: as §5
Staphylococcus aureus [21] = test: Antimicrobial activity against methicillin-susceptible Staphylococcus aureus 543 after 17 passages by multi-step resistance selection technique; procedure, shortened: as §5
Staphylococcus aureus [22] = test: Antimicrobial activity against methicillin and vancomycin-resistant Staphylococcus aureus 509 after single-step resistance selection by agar dilution CLSI method; procedure, shortened: as §4
Staphylococcus aureus [23] = test: Antimicrobial activity against vancomycin-intermediate Staphylococcus aureus 504 after 16 passages with quinupristin-dalfopristin measured after 10 times antibiotic-free subculture by multi-step resistance selection technique; procedure, shortened: as §3
Staphylococcus aureus [24] = test: Antimicrobial activity against methicillin-resistant Staphylococcus aureus 547 by agar dilution CLSI method; procedure, shortened: as §2
Staphylococcus aureus [25] = test: Antimicrobial activity against methicillin-resistant Staphylococcus aureus 547 after single-step resistance selection by agar dilution CLSI method; procedure, shortened: as §4
Staphylococcus aureus [26] = test: Antimicrobial activity against vancomycin-intermediate Staphylococcus aureus 555 Hershey by agar dilution CLSI method
Procedure, shortened: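 Agar dilution MIC per CLSI methodology; calcium supplemented for daptomycin testing; vancomycin plates read after a full 24-h incubation.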

Staphylococcus aureus [27] = test: Antimicrobial activity against vancomycin-resistant Staphylococcus aureus 510 Hershey after 18 passages by multi-step resistance selection technique; procedure, shortened: as §6
Staphylococcus aureus [28] = test: Antimicrobial activity against methicillin-susceptible Staphylococcus aureus 540 after single-step resistance selection by agar dilution CLSI method; procedure, shortened: as §4
Staphylococcus aureus [29] = test: Antimicrobial activity against methicillin-susceptible Staphylococcus aureus 543 after 17 passages with daptomycin measured after 10 antibiotic-free subculture by multi-step resistance selection technique; procedure, shortened: as §1
Staphylococcus aureus [30] = test: Antimicrobial activity against methicillin-susceptible Staphylococcus aureus 540 after 14 passages by multi-step resistance selection technique; procedure, shortened: as §5
Staphylococcus aureus [31] = test: Antimicrobial activity against panton-valentine leukocidin-positive community-acquired methicillin-resistant Staphylococcus aureus 490 after 17 passages by multi-step resistance selection technique; procedure, shortened: as §6
Staphylococcus aureus [32] = test: Antimicrobial activity against vancomycin-intermediate Staphylococcus aureus 504 after 14 passages by multi-step resistance selection technique; procedure, shortened: as §6
Staphylococcus aureus [33] = test: Antimicrobial activity against vancomycin-intermediate Staphylococcus aureus 555 Hershey after 14 passages by multi-step resistance selection technique; procedure, shortened: as §6
Staphylococcus aureus [34] = test: Antimicrobial activity against methicillin-resistant Staphylococcus aureus 525 after 14 passages by multi-step resistance selection technique; procedure, shortened: as §5
Staphylococcus aureus [35] = test: Antimicrobial activity against vancomycin-resistant Staphylococcus aureus 510 Hershey after 14 passages by multi-step resistance selection technique; procedure, shortened: as §6
Staphylococcus aureus [36] = test: Antimicrobial activity against vancomycin-resistant Staphylococcus aureus 509 Michigan after 14 passages by multi-step resistance selection technique; procedure, shortened: as §6
Staphylococcus aureus [37] = test: Antimicrobial activity against methicillin-susceptible Staphylococcus aureus 543 after 14 passages by multi-step resistance selection technique; procedure, shortened: as §5

SMILES | MIC (Staphylococcus aureus [1]) [µg/mL] | MIC (Staphylococcus aureus [2]) [µg/mL] | MIC (Staphylococcus aureus [3]) [µg/mL] | MIC (Staphylococcus aureus [4]) [µg/mL] | MIC (Staphylococcus aureus [5]) [µg/mL] | MIC (Staphylococcus aureus [7]) [µg/mL] | MIC (Staphylococcus aureus [8]) [µg/mL] | MIC (Staphylococcus aureus [9]) [µg/mL] | MIC (Staphylococcus aureus [10]) [µg/mL] | MIC (Staphylococcus aureus [13]) [µg/mL] | MIC (Staphylococcus aureus [15]) [µg/mL] | MIC (Staphylococcus aureus [16]) [µg/mL] | MIC50 (Staphylococcus aureus [18]) [µg/mL] | MIC90 (Staphylococcus aureus [18]) [µg/mL] | MIC (Staphylococcus aureus [19]) [µg/mL] | MIC (Staphylococcus aureus [22]) [µg/mL] | MIC (Staphylococcus aureus [23]) [µg/mL] | MIC (Staphylococcus aureus [24]) [µg/mL] | MIC (Staphylococcus aureus [25]) [µg/mL] | MIC (Staphylococcus aureus [26]) [µg/mL] | other results
CCCCCCCCCC(=O)N[C@@H](Cc1c[nH]c2ccccc12)C(=O)N[C@H](CC(N)=O)C(=O)N[C@@H](CC(=O)O)C(=O)N[C@@H]1C(=O)NCC(=O)N[C@@H](CCCN)C(=O)N[C@@H](CC(=O)O)C(=O)N[C@H](C)C(=O)N[C@@H](CC(=O)O)C(=O)NCC(=O)N[C@H](CO)C(=O)N[C@@H]([C@H](C)CC(=O)O)C(=O)N[C@@H](CC(=O)c2ccccc2N)C(=O)O[C@@H]1C | 1 (≈ 0.617 µM) | 8 (≈ 4.94 µM) | 1 (≈ 0.617 µM) | 1 (≈ 0.617 µM) | 0.5 (≈ 0.309 µM) | 2 (≈ 1.23 µM) | 1 (≈ 0.617 µM) | 2 (≈ 1.23 µM) | 1 (≈ 0.617 µM) | 2 (≈ 1.23 µM) | 1 (≈ 0.617 µM) | 2 (≈ 1.23 µM) | 1 (≈ 0.617 µM) | 1 (≈ 0.617 µM) | 1 (≈ 0.617 µM) | 0.5 (≈ 0.309 µM) | 2 (≈ 1.23 µM) | 1 (≈ 0.617 µM) | 0.5 (≈ 0.309 µM) | 16 (≈ 9.87 µM) | MIC (Staphylococcus aureus [6]): 8 µg/mL (≈ 4.94 µM); MIC (Staphylococcus aureus [11]): 32 µg/mL (≈ 19.7 µM); MIC (Staphylococcus aureus [12]): 8 µg/mL (≈ 4.94 µM); MIC (Staphylococcus aureus [14]): 8 µg/mL (≈ 4.94 µM); MIC (Staphylococcus aureus [17]): 8 µg/mL (≈ 4.94 µM); MIC (Staphylococcus aureus [20]): 8 µg/mL (≈ 4.94 µM); MIC (Staphylococcus aureus [21]): 8 µg/mL (≈ 4.94 µM); MIC (Staphylococcus aureus [27]): 8 µg/mL (≈ 4.94 µM); MIC (Staphylococcus aureus [28]): 0.5 µg/mL (≈ 0.309 µM); MIC (Staphylococcus aureus [29]): 4 µg/mL (≈ 2.47 µM)
Cc1c(N)cccc1Cn1ccc(OCCc2cccs2)cc1=O [CG-400549] | 8 (≈ 23.5 µM) | 0.25 (≈ 0.734 µM) | 0.25 (≈ 0.734 µM) | 2 (≈ 5.87 µM) | 0.125 (≈ 0.367 µM) | 0.125 (≈ 0.367 µM) | 2 (≈ 5.87 µM) | 0.125 (≈ 0.367 µM) | 8 (≈ 23.5 µM) | 0.125 (≈ 0.367 µM) | 0.25 (≈ 0.734 µM) | 0.25 (≈ 0.734 µM) | 0.25 (≈ 0.734 µM) | 0.25 (≈ 0.734 µM) | 0.125 (≈ 0.367 µM) | 0.125 (≈ 0.367 µM) | 0.5 (≈ 1.47 µM) | 0.125 (≈ 0.367 µM) | 0.125 (≈ 0.367 µM) | 0.25 (≈ 0.734 µM) | MIC (Staphylococcus aureus [30]): 16 µg/mL (≈ 47 µM); MIC (Staphylococcus aureus [31]): 8 µg/mL (≈ 23.5 µM); MIC (Staphylococcus aureus [32]): 2 µg/mL (≈ 5.87 µM); MIC (Staphylococcus aureus [33]): 2 µg/mL (≈ 5.87 µM); MIC (Staphylococcus aureus [34]): 4 µg/mL (≈ 11.7 µM); MIC (Staphylococcus aureus [35]): 4 µg/mL (≈ 11.7 µM); MIC (Staphylococcus aureus [36]): > 64 µg/mL; MIC (Staphylococcus aureus [37]): 8 µg/mL (≈ 23.5 µM); MIC (Staphylococcus aureus [28]): 0.125 µg/mL (≈ 0.367 µM); MIC (Staphylococcus aureus [29]): 0.125 µg/mL (≈ 0.367 µM)
